# Measured values published in ChEMBL document CHEMBL4689842, “EUbOPEN Chemogenomics Library wave 1” (2021).
# System: Fibroblast
# Experiment: Multiplex assay against human fibroblast
# Assay type: toxicity, cell-based
# How it was run: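 Compound was added to live cells that had been stained at seeding with Hoechst33342, BioTracker Green Microtubule Cytoskeleton Dye, MitoTracker Red and Annexin V Alexa Fluor 680, and imaging followed on a CQ1 microscope at 37°C and 5% CO2. CellPathfinder machine-learning gating divided cells into Hoechst high-intensity objects or normal cells, normal cells into healthy, pyknosed or fragmented nuclei, and pyknosed cells into mitotic or apoptotic. Tubulin, mitochondrial-mass and membrane-permeability phenotypes are per cents of healthy-nucleus cells.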
# [1] = 12 h, 1 µM, compound concentration 1 uM, replicate 1
# [2] = 12 h, 1 µM, compound concentration 1 uM, replicate 2
# [3] = 12 h, 10 µM, compound concentration 10 uM, replicate 1
# [4] = 12 h, 10 µM, compound concentration 10 uM, replicate 2
# [5] = 24 h, 1 µM, compound concentration 1 uM, replicate 1
# [6] = 24 h, 1 µM, compound concentration 1 uM, replicate 2
# [7] = 24 h, 10 µM, compound concentration 10 uM, replicate 1
# [8] = 24 h, 10 µM, compound concentration 10 uM, replicate 2
# [9] = 48 h, 1 µM, compound concentration 1 uM, replicate 1
# [10] = 48 h, 1 µM, compound concentration 1 uM, replicate 2
# [11] = 48 h, 10 µM, compound concentration 10 uM, replicate 1
# [12] = 48 h, 10 µM, compound concentration 10 uM, replicate 2
compound,measurement,setting,value
CNc1nc(NCc2ccc(NS(C)(=O)=O)cc2Cl)cc(-c2ccccn2)n1,Population Apoptotic (%),[1],70%
same,Population Fragmented Nuclei (%),[1],22%
same,Population Healthy Nuclei (%),[1],41%
same,Population Hoechst High Intensity Objects (%),[1],7%
same,Population Membrane Permeable-Phenotype (%),[1],22%
same,Population Mitochondria Different-Phenotype (%),[1],4%
same,Population Mitotic Cells (%),[1],29%
same,Population Normal (%),[1],92%
same,Population Pyknosed Nuclei (%),[1],36%
same,Population Tubulin-Different-Phenotype (%),[1],41%
same,Total Cell Count,[1],164
same,Population Apoptotic (%),[2],33%
same,Population Fragmented Nuclei (%),[2],11%
same,Population Healthy Nuclei (%),[2],82%
same,Population Hoechst High Intensity Objects (%),[2],8%
same,Population Membrane Permeable-Phenotype (%),[2],0%
same,Population Mitochondria Different-Phenotype (%),[2],9%
same,Population Mitotic Cells (%),[2],66%
same,Population Normal (%),[2],91%
same,Population Pyknosed Nuclei (%),[2],5%
same,Population Tubulin-Different-Phenotype (%),[2],11%
same,Total Cell Count,[2],61
same,Population Apoptotic (%),[3],60%
same,Population Fragmented Nuclei (%),[3],23%
same,Population Healthy Nuclei (%),[3],39%
same,Population Hoechst High Intensity Objects (%),[3],17%
same,Population Membrane Permeable-Phenotype (%),[3],21%
same,Population Mitochondria Different-Phenotype (%),[3],15%
same,Population Mitotic Cells (%),[3],39%
same,Population Normal (%),[3],82%
same,Population Pyknosed Nuclei (%),[3],36%
same,Population Tubulin-Different-Phenotype (%),[3],82%
same,Total Cell Count,[3],142
same,Population Apoptotic (%),[4],57%
same,Population Fragmented Nuclei (%),[4],6%
same,Population Healthy Nuclei (%),[4],81%
same,Population Hoechst High Intensity Objects (%),[4],9%
same,Population Membrane Permeable-Phenotype (%),[4],12%
same,Population Mitochondria Different-Phenotype (%),[4],32%
same,Population Mitotic Cells (%),[4],42%
same,Population Normal (%),[4],90%
same,Population Pyknosed Nuclei (%),[4],11%
same,Population Tubulin-Different-Phenotype (%),[4],30%
same,Total Cell Count,[4],56
same,Population Apoptotic (%),[5],70%
same,Population Fragmented Nuclei (%),[5],25%
same,Population Healthy Nuclei (%),[5],53%
same,Population Hoechst High Intensity Objects (%),[5],11%
same,Population Membrane Permeable-Phenotype (%),[5],23%
same,Population Mitochondria Different-Phenotype (%),[5],7%
same,Population Mitotic Cells (%),[5],29%
same,Population Normal (%),[5],88%
same,Population Pyknosed Nuclei (%),[5],20%
same,Population Tubulin-Different-Phenotype (%),[5],43%
same,Total Cell Count,[5],169
same,Population Apoptotic (%),[6],25%
same,Population Fragmented Nuclei (%),[6],8%
same,Population Healthy Nuclei (%),[6],85%
same,Population Hoechst High Intensity Objects (%),[6],1%
same,Population Membrane Permeable-Phenotype (%),[6],0%
same,Population Mitochondria Different-Phenotype (%),[6],11%
same,Population Mitotic Cells (%),[6],75%
same,Population Normal (%),[6],98%
same,Population Pyknosed Nuclei (%),[6],5%
same,Population Tubulin-Different-Phenotype (%),[6],11%
same,Total Cell Count,[6],67
same,Population Apoptotic (%),[7],64%
same,Population Fragmented Nuclei (%),[7],31%
same,Population Healthy Nuclei (%),[7],46%
same,Population Hoechst High Intensity Objects (%),[7],27%
same,Population Membrane Permeable-Phenotype (%),[7],18%
same,Population Mitochondria Different-Phenotype (%),[7],18%
same,Population Mitotic Cells (%),[7],35%
same,Population Normal (%),[7],72%
same,Population Pyknosed Nuclei (%),[7],22%
same,Population Tubulin-Different-Phenotype (%),[7],77%
same,Total Cell Count,[7],174
same,Population Apoptotic (%),[8],50%
same,Population Fragmented Nuclei (%),[8],20%
same,Population Healthy Nuclei (%),[8],66%
same,Population Hoechst High Intensity Objects (%),[8],10%
same,Population Membrane Permeable-Phenotype (%),[8],4%
same,Population Mitochondria Different-Phenotype (%),[8],26%
same,Population Mitotic Cells (%),[8],50%
same,Population Normal (%),[8],89%
same,Population Pyknosed Nuclei (%),[8],12%
same,Population Tubulin-Different-Phenotype (%),[8],17%
same,Total Cell Count,[8],71
same,Population Apoptotic (%),[9],77%
same,Population Fragmented Nuclei (%),[9],29%
same,Population Healthy Nuclei (%),[9],63%
same,Population Hoechst High Intensity Objects (%),[9],17%
same,Population Membrane Permeable-Phenotype (%),[9],23%
same,Population Mitochondria Different-Phenotype (%),[9],7%
same,Population Mitotic Cells (%),[9],22%
same,Population Normal (%),[9],82%
same,Population Pyknosed Nuclei (%),[9],7%
same,Population Tubulin-Different-Phenotype (%),[9],46%
same,Total Cell Count,[9],155
same,Population Apoptotic (%),[10],50%
same,Population Fragmented Nuclei (%),[10],28%
same,Population Healthy Nuclei (%),[10],69%
same,Population Hoechst High Intensity Objects (%),[10],8%
same,Population Membrane Permeable-Phenotype (%),[10],4%
same,Population Mitochondria Different-Phenotype (%),[10],2%
same,Population Mitotic Cells (%),[10],50%
same,Population Normal (%),[10],91%
same,Population Pyknosed Nuclei (%),[10],2%
same,Population Tubulin-Different-Phenotype (%),[10],38%
same,Total Cell Count,[10],105
same,Population Apoptotic (%),[11],70%
same,Population Fragmented Nuclei (%),[11],29%
same,Population Healthy Nuclei (%),[11],61%
same,Population Hoechst High Intensity Objects (%),[11],36%
same,Population Membrane Permeable-Phenotype (%),[11],20%
same,Population Mitochondria Different-Phenotype (%),[11],12%
same,Population Mitotic Cells (%),[11],30%
same,Population Normal (%),[11],63%
same,Population Pyknosed Nuclei (%),[11],9%
same,Population Tubulin-Different-Phenotype (%),[11],84%
same,Total Cell Count,[11],168
same,Population Apoptotic (%),[12],100%
same,Population Fragmented Nuclei (%),[12],27%
same,Population Healthy Nuclei (%),[12],71%
same,Population Hoechst High Intensity Objects (%),[12],41%
same,Population Membrane Permeable-Phenotype (%),[12],15%
same,Population Mitochondria Different-Phenotype (%),[12],3%
same,Population Mitotic Cells (%),[12],0%
same,Population Normal (%),[12],58%
same,Population Pyknosed Nuclei (%),[12],1%
same,Population Tubulin-Different-Phenotype (%),[12],79%
same,Total Cell Count,[12],203
